The values below come from ChEMBL document CHEMBL1949557, “Discovery of INCB3284, a Potent, Selective, and Orally Bioavailable hCCR2 Antagonist” (ACS Med Chem Lett, 2011).

Data set [1] is described as follows: Cmax in chimpanzee at 4 mg/kg, po. The class given is ADME, organism-based, Pan troglodytes. The arrangement: dose 4 mg/kg, route oral. To be noted: in vivo. In a few lines: (§1)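 Pharmacokinetics run in rats, dogs, cynomolgus monkeys and chimpanzees, with two animals per species for the iv arm and two per species for the oral arm. Parameters were derived per species and route: CL, Vss and T1/2 from iv dosing; Cmax, Tmax, AUC, T1/2 and F% from oral dosing. Values are reported as mean ± spread.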

Data set [2] can be described thus: Tmax in chimpanzee at 4 mg/kg, po. The data set is classed as ADME, organism-based, Pan troglodytes. The arrangement: dose 4 mg/kg, route oral. The note with it: in vivo. An outline of the steps: as §1
Data set [3] is described as follows: Half life in human administered as qd. The data set is classed as ADME, organism-based. The note with it: in vivo.
Data set [4] is described as follows: Clearance in dog at 5 mg/kg, iv. To be noted: in vivo. Set-up: dose 5 mg/kg, route intravenous. The data set is classed as ADME, organism-based, Canis lupus familiaris. An outline of the steps: as §1
The nature of data set [5]: Half life in dog at 5 mg/kg, iv. The class given is ADME, organism-based, Canis lupus familiaris. Set-up: dose 5 mg/kg, route intravenous. The note with it: in vivo. In a few lines:
as §1

Data set [6] can be described thus: Tmax in dog at 30 mg/kg, po. The class given is ADME, organism-based, Canis lupus familiaris. Set-up: dose 30 mg/kg, route oral. The note with it: in vivo. In a few lines: as §1
Data set [7] in a line: Half life in cynomolgus monkey at 5 mg/kg, iv. The data set is classed as ADME, organism-based, Macaca fascicularis. The arrangement: dose 5 mg/kg, route intravenous. The note with it: in vivo. An outline of the steps: as §1
The target of data set [8] is C-C chemokine receptor type 2 (Homo sapiens, UniProt P41597). Kind of data set: Inhibition of human CCR2-mediated intracellular calcium mobilization by cell based assay. The class given is functional.
Data set [9] can be described thus: Half life in rat at 5 mg/kg, iv. The data set is classed as ADME, organism-based. The arrangement: dose 5 mg/kg, route intravenous. The note with it: in vivo. In a few lines: as §1
Data set [10] relates to Rattus norvegicus. Description: Oral bioavailability in rat at 10 mg/kg. The class given is ADME, organism-based. To be noted: in vivo. An outline of the steps:
as §1

In data set [11] the target is T1, C-C chemokine receptor type 3 (Homo sapiens) (UniProt P51677).
T1 sequence (whole entry): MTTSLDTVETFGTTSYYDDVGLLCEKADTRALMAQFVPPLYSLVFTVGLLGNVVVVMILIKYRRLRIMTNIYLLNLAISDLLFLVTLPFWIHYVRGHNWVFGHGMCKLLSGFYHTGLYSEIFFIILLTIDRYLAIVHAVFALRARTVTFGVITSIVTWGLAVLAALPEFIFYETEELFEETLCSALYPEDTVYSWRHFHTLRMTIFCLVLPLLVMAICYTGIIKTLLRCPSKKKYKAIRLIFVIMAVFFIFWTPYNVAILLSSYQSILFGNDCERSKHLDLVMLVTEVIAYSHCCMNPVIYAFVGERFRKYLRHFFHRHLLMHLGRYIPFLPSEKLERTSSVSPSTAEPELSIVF
Kind of data set: Inhibition of CCR3 at 1 uM. In a few lines: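 Cerep selectivity panel of over 50 ion channels, transporters, chemokine receptors and other GPCRs. Single test concentration of 1 μM, scored for significant inhibition.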

The nature of data set [12]: Oral bioavailability in cynomolgus monkey at 30 mg/kg. To be noted: in vivo. The data set is classed as ADME, organism-based, Macaca fascicularis. In a few lines: as §1
A short description of data set [13]: Oral bioavailability in chimpanzee at 4 mg/kg. To be noted: in vivo. The class given is ADME, organism-based, Pan troglodytes. An outline of the steps: as §1
The nature of data set [14]: Cmax in dog at 30 mg/kg, po. The arrangement: dose 30 mg/kg, route oral. To be noted: in vivo. The data set is classed as ADME, organism-based, Canis lupus familiaris. In a few lines:
as §1

Data set [15] deals with Liver. Kind of data set: Metabolic stability in human liver S9 fraction assessed as glutathione adduct formation in presence of glutathione. The class given is ADME, subcellular.
Data set [16] concerns Mus musculus. Description: Dose normalized AUC in mouse at 10 mg/kg, po. The class given is ADME, organism-based. Set-up: dose 10 mg/kg, route oral. To be noted: in vivo. In a few lines:
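Mouse oral PK screen by cassette dosing at 10 mg/kg, three animals per cassette. AUC is dose-normalized.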

Activity calls are given as the source filed them. No cut-off for these calls is given here.

Broadly, the Cmax is the maximum level reached in the sampled fluid or tissue. In general, Tmax refers to the time at which the peak concentration occurs. Broadly, the half-life is how long it takes for the measured level to halve. A word on the clearance: it is the rate of elimination divided by the concentration. One may read the IC50 as the concentration at which inhibition is half-maximal. The bioavailability is the share of a dose that reaches the circulation, judged against a reference dose that is usually intravenous.

C-C chemokine receptor type 2, sequence (P41597 whole entry): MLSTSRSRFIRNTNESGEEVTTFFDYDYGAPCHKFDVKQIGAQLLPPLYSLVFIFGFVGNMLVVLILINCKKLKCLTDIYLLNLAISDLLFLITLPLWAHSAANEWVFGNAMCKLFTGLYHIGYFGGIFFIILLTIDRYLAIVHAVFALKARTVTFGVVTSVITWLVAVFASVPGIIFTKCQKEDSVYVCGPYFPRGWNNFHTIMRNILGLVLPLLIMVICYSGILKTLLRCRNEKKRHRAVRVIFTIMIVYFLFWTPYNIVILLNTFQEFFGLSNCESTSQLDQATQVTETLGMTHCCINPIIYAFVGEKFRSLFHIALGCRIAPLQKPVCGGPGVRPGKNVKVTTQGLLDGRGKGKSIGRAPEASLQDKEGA

On to `COc1ccc([C@]2(O)CC[C@H](N3CC[C@@H](NC(=O)CNC(=O)c4cccc(C(F)(F)F)c4)C3)CC2)cn1.CS(=O)(=O)O`, for which the Cmax in [1] stood at 1.12 µM; in data set [14] it was 7.81 µM. Moreover, the values for the Tmax in [2] and in [6] were 2 h and 1.5 h, respectively. Also, the half-life in data set [3] was 15 h; in data set [5], 3.5 h; in data set [7] it was 2.2 h; in [9], 2.8 h. This compound also gave a clearance in [4] of 9.5 mL/min/kg. Besides, the 50% inhibitory concentration (IC50) in [8] is 6 nM. Also, the F in [10] is on record as 20%. Besides, in [11], the inhibition result is “inactive”. Moreover, the figures for the bioavailability in data set [12] and in data set [13] were 13% and 23%, respectively. Further, in data set [15], the Stability result was “Stable”. Further, the AUC/dose in [16] was found to be 617 nM·h.
